# From ChEMBL document CHEMBL1137607, “De novo discovery of serotonin N-acetyltransferase inhibitors” (J Med Chem, 2007)
# The source made the active and inactive calls. The calls are words filed in the database; no cut-off is given here.
# How the values were obtained:
# [1] = target: Serotonin N-acetyltransferase (Ovis aries) (UniProt Q29495); conditions: at 100 µM
# [2] = target: Serotonin N-acetyltransferase (Ovis aries) (UniProt Q29495); conditions: at 100 µM; remark: listed apart in the source
# [3] = target: Serotonin N-acetyltransferase (Ovis aries) (UniProt Q29495); conditions: at 100 µM; remark: listed apart in the source
# [4] = target: Serotonin N-acetyltransferase (Ovis aries) (UniProt Q29495); conditions: at 100 µM; remark: listed apart in the source
# [5] = target: Serotonin N-acetyltransferase (Ovis aries) (UniProt Q29495); experiment: Inhibition of ovine AANAT at 25 uM by alpha-KD-coupled spectrophotometric assay
# [6] = target: Serotonin N-acetyltransferase (Ovis aries) (UniProt Q29495); experiment: Inhibition of ovine AANAT at 25 uM by spectrophotometric assay
# [7] = target: Serotonin N-acetyltransferase (Ovis aries) (UniProt Q29495); experiment: Inhibition of ovine AANAT in presence of Triton X-100 at 25 uM by spectrophotometric assay
# [8] = target: T1, Serotonin N-acetyltransferase (Ovis aries, UniProt Q29495); experiment: Inhibition of ovine AANAT by spectrophotometric assay
# [9] = target: Serotonin N-acetyltransferase (Ovis aries) (UniProt Q29495); experiment: Inhibition of ovine AANAT at 25 uM by radioactive assay
# [10] = target: Histone acetyltransferase KAT2B (Homo sapiens) (UniProt Q92831); experiment: Inhibition of PCAF HAT at 50 uM
# Procedure, shortened: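 Radioactive HAT assay on purified PCAF HAT catalytic domain (10 nM), with histone H3 residues 1-20 (10 μM) as substrate, in 50 mM Tris-HCl pH 8.0, 1 mM DTT, 0.1 mM EDTA, 50 μg/mL BSA, 3.3% DMSO, 30 °C. Inhibitor tested at 0-50 μM. Started with 20 μM [14C]-AcCoA and quenched after 5 min. Gel separation, phosphorimaging against [14C]-BSA standard, no-enzyme background subtracted, duplicates.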
# [11] = target: T1, Serotonin N-acetyltransferase; experiment: Inhibition of ovine AANAT by TLC-based radioactive assay
# [12] = Toxicity in rat pinealocytes; format: cell-based; conditions: in vitro
# [13] = Inhibition of melatonin biosynthesis in rat pinealocytes; format: functional, cell-based
# Sequence of Serotonin N-acetyltransferase (Ovis aries) (Q29495 whole entry): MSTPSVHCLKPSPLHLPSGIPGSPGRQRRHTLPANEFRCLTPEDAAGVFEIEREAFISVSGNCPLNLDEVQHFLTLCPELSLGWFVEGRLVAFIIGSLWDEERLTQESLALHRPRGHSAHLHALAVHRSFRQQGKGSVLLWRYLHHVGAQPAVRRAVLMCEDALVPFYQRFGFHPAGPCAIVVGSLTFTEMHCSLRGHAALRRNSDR
# T1 sequence (Q29495 whole entry): as above
# Sequence of Histone acetyltransferase KAT2B (Homo sapiens) (Q92831 whole entry, looked up, the tested form may be a part): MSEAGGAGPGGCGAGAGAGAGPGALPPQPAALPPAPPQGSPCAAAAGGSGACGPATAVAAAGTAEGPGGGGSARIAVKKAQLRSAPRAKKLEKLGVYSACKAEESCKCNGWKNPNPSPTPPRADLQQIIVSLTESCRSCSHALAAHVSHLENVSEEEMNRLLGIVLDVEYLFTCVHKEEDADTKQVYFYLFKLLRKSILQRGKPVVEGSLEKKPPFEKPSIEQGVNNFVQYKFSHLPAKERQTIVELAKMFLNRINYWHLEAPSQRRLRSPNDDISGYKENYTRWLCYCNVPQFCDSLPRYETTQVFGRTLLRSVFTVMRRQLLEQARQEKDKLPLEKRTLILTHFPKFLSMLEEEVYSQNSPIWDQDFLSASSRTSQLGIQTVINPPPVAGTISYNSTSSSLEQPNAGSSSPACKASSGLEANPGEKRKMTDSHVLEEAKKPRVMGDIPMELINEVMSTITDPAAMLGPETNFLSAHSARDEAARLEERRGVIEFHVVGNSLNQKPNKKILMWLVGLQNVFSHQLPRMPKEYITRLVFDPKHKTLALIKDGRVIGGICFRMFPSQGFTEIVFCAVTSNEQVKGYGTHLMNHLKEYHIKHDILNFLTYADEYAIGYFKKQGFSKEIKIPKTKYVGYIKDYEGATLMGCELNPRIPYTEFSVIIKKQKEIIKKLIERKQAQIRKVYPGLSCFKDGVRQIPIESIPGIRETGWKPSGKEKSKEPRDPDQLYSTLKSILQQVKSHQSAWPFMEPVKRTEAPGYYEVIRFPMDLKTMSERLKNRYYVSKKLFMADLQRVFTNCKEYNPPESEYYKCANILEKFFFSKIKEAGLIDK
Structure (SMILES),inhibition [1] [%],inhibition [2] [%],inhibition [3] [%],inhibition [4] [%],inhibition [5] [%],inhibition [6] [%],inhibition [7] [%],IC50 [8] [µM],also measured
CCOc1ccc(C(=O)CC(=O)Nc2ccc(S(=O)(=O)F)cc2)cc1OC,98,79,31,100,,,,,
O=C1CC(CC(=O)N/N=C/c2c(O)ccc3ccccc23)=NN1,50,,,23,,,,,
O=C(O)CCCCCN1C(=O)/C(=C2/C(=O)N(CC(=O)O)c3ccc(Br)cc32)SC1=S,,,,,11,43,55,,
COc1ccc(/C=N/c2ccc(CC(=O)O)cc2)cc1,41,64,13,30,,,,,
O=C(CN1C(=O)C(C2SC(=S)N(CCS(=O)(=O)O)C2=O)c2ccccc21)Nc1ccccc1 (stereo not given),99,70,99,80,,,,15.8,
CC(C)Oc1ccc(C(=O)CC(=O)Nc2ccc(S(=O)(=O)F)cc2)cc1,,,,,0,43,59,,
CCc1ccc(/C=N/c2c(C)n(C)n(-c3ccccc3)c2=O)cc1,,,,,47,70,61,,inhibition [9]: 0%
O=C(COc1ccc([N+](=O)[O-])cc1)N/N=C/c1ccccc1COc1ccccc1,40,,,11,,,,,
O=C(O)COc1ccc(/C=N/NC(=O)c2ccc(OCc3ccccc3)cc2)cc1,,,74,,,,,402,
COc1ccc(/N=N/c2ccc(S(=O)(=O)O)cc2)cc1,65,28,,60,,,,,
COc1ccc(NC(=O)CN2C(=O)/C(=C3\SCN(CCS(=O)(=O)O)C3=O)c3ccccc32)cc1,,,,,56,52,41,,inhibition [9]: 0%
O=C(O)CCCCCN1C(=O)C(C2C(=O)Nc3ccccc32)SC1=S (stereo not given),100,78,94,83,,,,52.9,
O=C(O)CCCCCN1C(=O)C(C2C(=O)N(Cc3ccc(F)cc3)c3ccccc32)SC1=S (stereo not given),81,66,98,74,,,,45.2,Activity [10]: inactive; IC50 [11]: 11.1 µM; Activity [12]: Non-toxic; IC50 [13]: 100 µM
O=C(O)CCCN1C(=O)/C(=C2/C(=O)Nc3ccc(Br)cc32)SC1=S,,,,,21,52,41,,
Cc1ccc(CN2C(=O)C(C3SC(=S)N(CCS(=O)(=O)O)C3=O)c3ccccc32)cc1 (stereo not given),84,54,99,98,,,,25.2,
COC(=O)Nc1ccc(S(=O)(=O)Nc2cc(OC)nc(OC)n2)cc1,42,,,24,,,,,
